In ChEMBL document CHEMBL4130442, “Design, synthesis and structure-activity relationship studies of a focused library of pyrimidine moiety with anti-proliferative and anti-metastasis activities in triple negative breast cancer” (Eur J Med Chem, 2017):

Key:
MDA-MB-231 [1] = assay: Effect on total c-Raf protein level in human MDA-MB-231 cells at 2.5 uM incubated for 24 hrs in presence of PDGFRbeta siRNA by Western blot relative to untreated control; type: cell-based; settings: mda-mb-231, 24 h
MDA-MB-231 [2] = assay: Effect on total MEK1/2 protein level in human MDA-MB-231 cells at 10 uM incubated for 24 hrs in presence of PDGFRbeta siRNA by Western blot relative to untreated control; type: cell-based; settings: mda-mb-231, 24 h
MDA-MB-231 [3] = assay: Induction of autophagy in human MDA-MB-231 cells assessed as change in LC3-2 protein level at 10 uM incubated for 24 hrs by Western blot method relative to untreated control; type: functional
In short: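 MDA-MB-231 cells (ATCC; DMEM, 10% FBS, 5% CO2) were treated 24 h over a concentration series. Adherent and floating cells were pooled and lysed 1 h at 4 °C (50 mM Hepes pH 7.4, 1% Triton X-100, phosphatase/protease inhibitors). Equal protein was run on 10-15% SDS-PAGE, transferred to PVDF, probed for Beclin-1, p62 and LC3 with HRP/ECL detection, and normalised to β-actin.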

[4] = target: T1, Platelet-derived growth factor receptor beta (Homo sapiens, UniProt P09619); assay: Inhibition of PDGFRbeta in human MDA-MB-231 cells assessed as PDGFRbeta Tyr740 phosphorylation level at 2.5 uM incubated for 24 hrs by Western blot relative to untreated control; type: cell-based
In short: (§1)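 Cells were treated 24 h at several concentrations. Pooled adherent and floating cells were lysed in Hepes 50 mM pH 7.4 / 1% Triton X-100 buffer with vanadate, NaF, EDTA, PMSF, aprotinin and leupeptin. Equal protein was run on 10-15% SDS-PAGE and blotted to PVDF. PDGFR-β-AKT-ULK1 pathway phospho-proteins were probed and detected by ECL, with β-actin as loading control.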

[5] = target: T1, Platelet-derived growth factor receptor beta; assay: Inhibition of PDGFRbeta in human MDA-MB-231 cells assessed as ULK Ser317 phosphorylation level at 5 uM incubated for 24 hrs by Western blot relative to untreated control; type: cell-based; in short: as §1
[6] = target: T1, Platelet-derived growth factor receptor beta; assay: Inhibition of PDGFRbeta in human MDA-MB-231 cells assessed as Akt Ser473 phosphorylation level at 2.5 uM incubated for 24 hrs by Western blot relative to untreated control; type: cell-based; in short: as §1
[7] = target: T1, Platelet-derived growth factor receptor beta; assay: Inhibition of PDGFRbeta in human MDA-MB-231 cells assessed as Akt Ser473 phosphorylation level at 2.5 uM incubated for 24 hrs in absence of PDGFRbeta siRNA by Western blot relative to untreated control; type: cell-based
In short: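 Cells were transfected with control or PDGFR-β siRNA, then treated with 2.5 μM compound for 24 h. PDGFR-β-AKT-ULK1 pathway phospho-proteins were assessed by western blot: lysis in Hepes pH 7.4 / Triton buffer, 10-15% SDS-PAGE, PVDF, ECL detection, β-actin as loading control.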

MDA-MB-231 [8] = assay: Induction of autophagy in human MDA-MB-231 cells assessed as change in Beclin-1 protein level at 2.5 uM incubated for 24 hrs in absence of PDGFRbeta siRNA by Western blot method relative to untreated control; type: functional
In short: (§2)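 MDA-MB-231 cells were exposed for 24 h. Adherent and floating cells were pooled and lysed for 1 h at 4 °C in 50 mM Hepes pH 7.4 with 1% Triton X-100, orthovanadate, NaF, EDTA, PMSF, aprotinin and leupeptin. After 12,000 rpm clearing, equal protein was run on 10-15% SDS-PAGE and blotted to PVDF. Detection used HRP-ECL, with β-actin as loading control and densitometric quantification.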

MDA-MB-231 [9] = assay: Effect on total PDGFRbeta protein level in human MDA-MB-231 cells at 10 uM incubated for 24 hrs by Western blot relative to untreated control; type: ADME, cell-based; settings: mda-mb-231, 24 h; in short: as §2
MDA-MB-231 [10] = assay: Induction of apoptosis in human MDA-MB-231 cells assessed as change in cleaved PARP protein level at 2.5 uM incubated for 24 hrs by Western blot method relative to untreated control; type: functional; in short: as §2
[11] = target: T1, Platelet-derived growth factor receptor beta; assay: Inhibition of PDGFRbeta in human MDA-MB-231 cells assessed as PDGFRbeta Tyr740 phosphorylation level at 5 uM incubated for 24 hrs by Western blot relative to untreated control; type: cell-based; in short: as §1
MDA-MB-231 [12] = assay: Effect on total Akt protein level in human MDA-MB-231 cells at 5 uM incubated for 24 hrs by Western blot relative to untreated control; type: ADME, cell-based; settings: mda-mb-231, 24 h; in short: as §2

T1 sequence (P09619 whole entry): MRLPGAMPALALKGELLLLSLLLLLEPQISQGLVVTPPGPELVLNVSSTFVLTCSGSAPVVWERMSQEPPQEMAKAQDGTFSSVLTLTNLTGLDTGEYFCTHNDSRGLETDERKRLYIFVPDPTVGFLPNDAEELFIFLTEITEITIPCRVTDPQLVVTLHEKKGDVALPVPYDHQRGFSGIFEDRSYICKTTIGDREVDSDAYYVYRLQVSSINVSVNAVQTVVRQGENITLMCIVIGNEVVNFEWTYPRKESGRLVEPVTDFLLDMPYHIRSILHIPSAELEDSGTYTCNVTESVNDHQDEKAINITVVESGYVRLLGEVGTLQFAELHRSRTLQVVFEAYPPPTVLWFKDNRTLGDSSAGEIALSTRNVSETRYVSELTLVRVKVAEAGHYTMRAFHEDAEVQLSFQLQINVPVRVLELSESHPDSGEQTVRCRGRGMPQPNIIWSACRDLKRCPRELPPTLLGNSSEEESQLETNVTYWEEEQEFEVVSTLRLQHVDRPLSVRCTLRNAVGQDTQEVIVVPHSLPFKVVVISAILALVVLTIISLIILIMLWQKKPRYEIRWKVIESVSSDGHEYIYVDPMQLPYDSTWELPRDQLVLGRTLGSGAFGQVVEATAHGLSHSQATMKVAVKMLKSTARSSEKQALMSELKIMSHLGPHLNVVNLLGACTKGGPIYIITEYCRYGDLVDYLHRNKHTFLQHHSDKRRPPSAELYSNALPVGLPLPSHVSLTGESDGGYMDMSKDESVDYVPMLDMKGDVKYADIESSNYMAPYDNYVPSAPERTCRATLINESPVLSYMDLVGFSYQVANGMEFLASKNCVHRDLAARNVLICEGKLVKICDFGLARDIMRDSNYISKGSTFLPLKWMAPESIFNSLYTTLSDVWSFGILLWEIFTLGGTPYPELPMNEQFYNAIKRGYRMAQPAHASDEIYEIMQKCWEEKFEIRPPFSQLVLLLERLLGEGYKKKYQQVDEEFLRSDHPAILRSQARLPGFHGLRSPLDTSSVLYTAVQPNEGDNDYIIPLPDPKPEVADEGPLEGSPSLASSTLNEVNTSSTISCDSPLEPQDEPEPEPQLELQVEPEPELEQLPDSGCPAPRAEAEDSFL

SMILES: COc1cccc(Nc2cc(N3CCN(C(=O)Nc4ccc(C(F)(F)F)cc4)CC3)ncn2)c1
- fold change (FC) (MDA-MB-231 [1]): 0.8
- fold change (FC) (MDA-MB-231 [2]): 1.03
- fold change (FC) (MDA-MB-231 [3]): 2.7
- fold change (FC) [4]: 1.2
- fold change (FC) [5]: 2.1
- fold change (FC) [6]: 0.45
- fold change (FC) [7]: 0.48
- fold change (FC) (MDA-MB-231 [8]): 4.02
- fold change (FC) (MDA-MB-231 [9]): 0.55
- fold change (FC) (MDA-MB-231 [10]): 0.89
- fold change (FC) [11]: 0.78
- fold change (FC) (MDA-MB-231 [12]): 0.84
